Series [1] in a line: Drug metabolism in anaerobic culture broth of monkey feces assessed as 1,4-dideoxy-1,4-imino-D-arabinitol formation at 63.5 uCi/ml after 24 hrs at 35 degC by LC-MS/MS method. As to conditions: cynomolgus monkey.
Series [2] can be described thus: Drug metabolism in F344 rat urine assessed as 1,4-dideoxy-1,4-imino-D-arabinitol formation by LC-MS/MS method. Type of series: ADME, tissue-based.
Series [3] is described as follows: Drug excretion in bile duct cannulated F344 rat bile at 1 mg/kg, po administered as single dose after 0 to 48 hrs by scintillation counting method. Type of series: ADME, organism-based. Further details: dose 1 mg/kg, route oral. As to conditions: in vivo. The procedure, abridged: (§1)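 Common bile duct was cannulated under diethyl ether in fasted F344 rats. After recovery, [14C]-labelled drug (1 mg/kg, 41.9 µCi/kg) was given iv via tail vein or by oral gavage (n = 4). Rats were held in Bollman cages and bile was collected at 4°C over 0–48 h intervals. Bile was counted by liquid scintillation; % of dose.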

Series [4] can be described thus: Drug excretion in F344 rat feces at 1 mg/kg, po administered as single dose after 0 to 168 hrs by scintillation counting method. Type of series: ADME, organism-based. The note with it: in vivo. Set-up: dose 1 mg/kg, route oral. The procedure, abridged: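 Fasted F344 rats (152–156 g iv via tail vein; 154–159 g oral; n = 4) received [14C]-labelled drug at 1 mg/kg (41.9 µCi/kg). Animals were kept in metabolic cages; urine and feces were collected to 168 h, and expired CO2 was trapped in 2-aminoethanol/2-methoxyethanol (1:1) to 48 h. Samples were counted by liquid scintillation (feces homogenized). Results are % of dose, mean ± S.D.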

A short description of series [5]: Drug metabolism in po dosed monkey urine assessed as 1,4-dideoxy-1,4-imino-D-arabinitol formation by LC-MS/MS method. As to conditions: cynomolgus monkey, in vivo.
Series [6] has as its system Ileum. As to the kind of experiment: Drug distribution in F344 rat ileum at 1 mg/kg, po administered as single dose after 2 hrs by scintillation counting method. It counts as ADME, organism-based. Set-up: dose 1 mg/kg, route oral. As to conditions: in vivo. The procedure, abridged: (§2)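 [14C]-labelled drug (1 mg/kg, 42.4 µCi/kg) was given orally to fasted F344 rats (148–168 g, n = 3). Contents of stomach, duodenum+jejunum, ileum and cecum were washed out with water at 0.5–8 h, homogenized, solubilized and counted by liquid scintillation. Results are % of dose, mean ± S.D.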

The nature of series [7]: Drug distribution in F344 rat cecum at 1 mg/kg, po administered as single dose after 4 hrs by scintillation counting method. Type of series: ADME, organism-based, Caecum. Further details: dose 1 mg/kg, route oral. As to conditions: in vivo. The procedure, abridged: as §2
Series [8] in a line: Drug metabolism in monkey liver S9 fractions at 0.42 uCi/ml assessed as metabolite formation in presence of NADPH after 1 hr at 37 degC by LC-MS/MS method. It counts as ADME, subcellular, Macaca mulatta, Liver S9 fraction. The note with it: rhesus monkey, s9, 1 h.
Series [9] is described as follows: Drug excretion in bile duct cannulated F344 rat bile at 1 mg/kg, iv administered as single dose after 0 to 48 hrs by scintillation counting method. Type of series: ADME, organism-based. Set-up: dose 1 mg/kg, route intravenous. The note with it: in vivo. The procedure, abridged: as §1
Series [10] is described as follows: Oral bioavailability in F344 rat at 10 mg/kg administered as single dose by LC-MS/MS method. As to conditions: in vivo. It counts as ADME, organism-based. In a few lines: (§3)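 Male F344 rats (146–185 g) and male cynomolgus monkeys (3.48–4.29 kg), n = 4 each, fasted overnight, received single iv or oral doses of 0.3, 1.0, 3.0 or 10.0 mg/kg. Monkeys had 2-week washouts between doses. Plasma was sampled to 48 h and assayed by LC-MS/MS with deuterated internal standard. Noncompartmental analysis: tmax observed; t1/2 by regression on ≥3 terminal log points; Vss = dose·AUMC/(AUC0–inf)²; Foral = oral/iv AUC0–inf at the same dose.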

Series [11] in a line: Half life in F344 rat at 0.3 mg/kg, iv administered as single dose by LC-MS/MS method. Type of series: ADME, organism-based. Set-up: dose 0.3 mg/kg, route intravenous. The note with it: in vivo. The procedure, abridged:
(§4)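 Fasted male F344 rats (146–185 g, n = 4 per dose) received single i.v. CS-1036. Plasma was sampled up to 48 h and analysed by LC-MS/MS. t1/2 came from noncompartmental regression of three or more log-transformed terminal-phase points. Mean ± S.D.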

Series [12] is described as follows: Half life in F344 rat at 3 mg/kg, po administered as single dose by LC-MS/MS method. Type of series: ADME, organism-based. Further details: dose 3 mg/kg, route oral. The note with it: in vivo. In a few lines: as §3
A short description of series [13]: Cmax in cynomolgus monkey at 10 mg/kg, po administered as single dose by LC-MS/MS method. Further details: dose 10 mg/kg, route oral. Type of series: ADME, organism-based, Macaca fascicularis. The note with it: in vivo. The procedure, abridged: (§5)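 Fasted male F344 rats (146–185 g) and cynomolgus monkeys (3.48–4.29 kg), n = 4 each, received a single oral dose; monkeys had 2-week washouts. Plasma sampled up to 48 h, stored at […], assayed by LC-MS/MS with a deuterated internal standard. Cmax taken from observed data by noncompartmental analysis; mean ± S.D. (n = 3 or 4).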

The nature of series [14]: Half life in cynomolgus monkey at 3 mg/kg, po administered as single dose by LC-MS/MS method. It counts as ADME, organism-based, Macaca fascicularis. Set-up: dose 3 mg/kg, route oral. The note with it: in vivo. In a few lines:
as §3

Series [15] in a line: Half life in F344 rat at 0.3 mg/kg, po administered as single dose by LC-MS/MS method. It counts as ADME, organism-based. Set-up: dose 0.3 mg/kg, route oral. As to conditions: in vivo.
Series [16] is described as follows: Cmax in F344 rat at 1 mg/kg, po administered as single dose by LC-MS/MS method. Type of series: ADME, organism-based. As to conditions: in vivo. Further details: dose 1 mg/kg, route oral. In a few lines: as §5
Series [17] is described as follows: AUClast in cynomolgus monkey at 0.3 mg/kg, iv administered as single dose by LC-MS/MS method. Type of series: ADME, organism-based, Macaca fascicularis. Further details: time 0 - last, dose 0.3 mg/kg, route intravenous. As to conditions: plasma. In a few lines: (§6)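 Fasted male F344 rats (146–185 g) or male cynomolgus monkeys (3.48–4.29 kg), n = 4 per dose, given single iv or oral dose of 0.3, 1.0, 3.0 or 10.0 mg/kg; monkeys dosed with 2-week washouts. Blood sampled to 48 h; plasma stored frozen. LC-MS/MS with deuterated internal standard. Noncompartmental analysis: AUClast by trapezoidal rule; AUC0–inf = AUClast + Ctz/terminal rate constant; mean ± S.D.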

The nature of series [18]: AUC (0 to infinity) in cynomolgus monkey at 1 mg/kg, po administered as single dose by LC-MS/MS method. It counts as ADME, organism-based, Macaca fascicularis. Set-up: dose 1 mg/kg, route oral, time infinity. As to conditions: plasma. The procedure, abridged: as §6
Series [19] in a line: Half life in F344 rat at 10 mg/kg, iv administered as single dose by LC-MS/MS method. It counts as ADME, organism-based. Further details: dose 10 mg/kg, route intravenous. As to conditions: in vivo. The procedure, abridged: as §4
Series [20] in a line: Clearance in cynomolgus monkey at 10 mg/kg, iv administered as single dose by LC-MS/MS method. Type of series: ADME, organism-based, Macaca fascicularis. Further details: dose 10 mg/kg, route intravenous. As to conditions: in vivo. The procedure, abridged: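 Fasted male F344 rats (146–185 g) and male cynomolgus monkeys (3.48–4.29 kg), n = 4 each, received a single iv dose; monkeys had 2-week washouts between doses. Blood was sampled up to 48 h and plasma stored at […]. Plasma parent was quantified by LC-MS/MS with a deuterated internal standard. CL = dose/AUC0–inf by noncompartmental analysis; mean ± S.D.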

The nature of series [21]: AUClast in cynomolgus monkey at 3 mg/kg, po administered as single dose by LC-MS/MS method. Type of series: ADME, organism-based, Macaca fascicularis. Further details: time 0 - last, dose 3 mg/kg, route oral. As to conditions: plasma. In a few lines: as §6
Series [22] is described as follows: Oral bioavailability in cynomolgus monkey at 1 mg/kg administered as single dose by LC-MS/MS method. It counts as ADME, organism-based, Macaca fascicularis. As to conditions: in vivo. The procedure, abridged:
as §3

A short description of series [23]: AUC (0 to infinity) in F344 rat at 10 mg/kg, iv administered as single dose by LC-MS/MS method. It counts as ADME, organism-based. Further details: time infinity, dose 10 mg/kg, route intravenous. The note with it: plasma. In a few lines:
as §6

Series [24] can be described thus: AUC (0 to infinity) in cynomolgus monkey at 10 mg/kg, iv administered as single dose by LC-MS/MS method. Further details: dose 10 mg/kg, route intravenous, time infinity. It counts as ADME, organism-based, Macaca fascicularis. As to conditions: plasma. The procedure, abridged:
as §6

Series [25] in a line: Volume of distribution at steady state in F344 rat at 1 mg/kg, iv administered as single dose by LC-MS/MS method. As to conditions: in vivo, read-out: Vdss. Further details: dose 1 mg/kg, route intravenous. It counts as ADME, organism-based. In a few lines: as §3

Data on 2 molecules can be found in ChEMBL document CHEMBL3526127, “Absorption, elimination, and metabolism of CS-1036, a novel α-amylase inhibitor in rats and monkeys, and the relationship between gastrointestinal distribution and suppression of glucose absorption” (Drug Metab Dispos, 2013).

As usually defined, the bioavailability is the share of a dose that reaches the circulation, judged against a reference dose that is usually intravenous. The half-life is how long it takes for the measured level to halve. As a reminder, the Cmax is the peak of the concentration-time curve. What is called AUC(0-t) is the area under the concentration-time curve up to a stated or last time point. Usually AUC(0-inf) stands for the area under the concentration-time curve extrapolated to infinity. Usually clearance stands for the volume of plasma or blood freed of the substance per unit of time.

Turning to `C[C@H]1O[C@@H](O[C@H]2[C@H](O)[C@@H](O)[C@@H](O[14C@H]3[14C@H](O)[14CH2]N[14C@@H]3[14CH2]O)O[C@@H]2CO)[C@H](O)[C@@H](O)[C@@H]1O`, the Drug metabolism result is on record as “metabolite_detected” in series [1], “metabolite_detected” in series [2], “metabolite_detected” in series [5] and “metabolite_not_detected” in series [8]. Further, the Drug excretion in [3] was determined as 0.59%; in [4], 80.28%; in series [9], 0.37%. Moreover, the Drug uptake in series [6] was determined as 33.9%; in series [7], 49.4%.

On to `C[C@H]1O[C@@H](O[C@H]2[C@H](O)[C@@H](O)[C@@H](O[C@H]3[C@H](O)CN[C@@H]3CO)O[C@@H]2CO)[C@H](O)[C@@H](O)[C@@H]1O`, for which the results for the bioavailability in series [10] and in series [22] were 2.03% and 0.983%, respectively. Further, the half-life in series [11] is 14.6 h; in series [12], 4.16 h; in series [14], 2.12 h; in series [15], 2.69 h; in series [19], 21.5 h. Further, the Cmax was determined as 152 ng/mL in series [13] and 45.5 ng/mL in series [16]. Also, the AUC(0-t) in [17] was 2000 ng·h/mL; in series [21] it was 186 ng·h/mL. In addition, the AUC(0-inf) in series [18] was 57.9 ng·h/mL; in series [23] it was 53200 ng·h/mL; in series [24] it was 74500 ng·h/mL. This molecule also came in with a clearance in series [20] of 2.25 mL/min/kg. In addition, in [25], the Vd came out at 0.237 L/kg.
